Measurements: ChEMBL document CHEMBL4043075, “Development of Fluorinated Analogues of Perhexiline with Improved Pharmacokinetic Properties and Retained Efficacy” (J Med Chem, 2017)
Activity calls are given as the source filed them. The calls are words filed in the database; no cut-off is given here.

How the values were obtained:
[1] = Stability of the compound in pH 7.4 PBS buffer at 37 degC after 1 hr; type: physicochemical; conditions: pH 7.4, 1 h
Outline: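 Compound incubated 1 h in pH 7.4 PBS at 37 °C, then checked for decomposition.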

[2] = Half life in Sprague-Dawley rat liver microsomes at 3 uM up to 45 mins in presence of NADPH by LC-MS/MS analysis; type: ADME, microsome
[3] = Half life in human liver microsomes at 3 uM up to 45 mins in presence of NADPH by LC-MS/MS analysis; type: ADME, microsome
[4] = Ratio of drug level in myocardium to plasma in BALB/c mouse at 10 mg/kg, po administered via gavage every 24 hrs for 7 days measured 1 hr post last dose by LC-MS/MS analysis; type: ADME, organism-based; conditions: myocardium and plasma
Outline: (§1)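 Male BALB/c mice, daily oral gavage at 10 mg/kg. Plasma and myocardium sampled 1, 4, 8 and 24 h after dosing, n = 3 per timepoint. […] Myocardium:plasma ratios taken from drug concentration or from AUC. Student's t-test used.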

[5] = Plasma concentration in Sprague-Dawley rat at 10 mg/kg, po administered via gavage every 24 hrs measured at 2 hrs post last dose by LC-MS/MS analysis; type: ADME, organism-based
Outline: (§2)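 Male Sprague-Dawley rats, daily oral dosing at 10 mg/kg. Plasma sampled at 1, 2, 4, 8 and 24 h after dosing, n = 3 per timepoint. Myocardium measured at 1 and 8 h. Myocardium:plasma ratio taken from drug concentration.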

[6] = Ratio of drug level in myocardium to plasma in BALB/c mouse at 10 mg/kg, po administered via gavage every 24 hrs for 7 days measured 8 hrs post last dose by LC-MS/MS analysis; type: ADME, organism-based; conditions: myocardium and plasma; outline: as §1
[7] = Drug uptake in BALB/c mouse myocardium at 10 mg/kg, po administered via gavage every 24 hrs for 7 days measured 1 hr post last dose by LC-MS/MS analysis; type: ADME, organism-based; conditions: read-out: Drug uptake; outline: as §1
[8] = Drug uptake in Sprague-Dawley rat myocardium at 10 mg/kg, po administered via gavage every 24 hrs measured at 1 hr post last dose by LC-MS/MS analysis; type: ADME, organism-based; conditions: read-out: Drug uptake; outline: as §2
[9] = target: T1, Carnitine O-palmitoyltransferase 1, muscle isoform (Rattus norvegicus, UniProt Q63704); assay: Inhibition of Wistar rat heart mitochondrial CPT-1 assessed as reduction in conversion of palmitoyl CoA and L-carnitine into palmitoylcarnitine preincubated for 3 mins followed by L-carnitine and palmitoyl CoA addition measured for 3.5 mins by spectrophotometric analysis
T1 sequence (Q63704 whole entry): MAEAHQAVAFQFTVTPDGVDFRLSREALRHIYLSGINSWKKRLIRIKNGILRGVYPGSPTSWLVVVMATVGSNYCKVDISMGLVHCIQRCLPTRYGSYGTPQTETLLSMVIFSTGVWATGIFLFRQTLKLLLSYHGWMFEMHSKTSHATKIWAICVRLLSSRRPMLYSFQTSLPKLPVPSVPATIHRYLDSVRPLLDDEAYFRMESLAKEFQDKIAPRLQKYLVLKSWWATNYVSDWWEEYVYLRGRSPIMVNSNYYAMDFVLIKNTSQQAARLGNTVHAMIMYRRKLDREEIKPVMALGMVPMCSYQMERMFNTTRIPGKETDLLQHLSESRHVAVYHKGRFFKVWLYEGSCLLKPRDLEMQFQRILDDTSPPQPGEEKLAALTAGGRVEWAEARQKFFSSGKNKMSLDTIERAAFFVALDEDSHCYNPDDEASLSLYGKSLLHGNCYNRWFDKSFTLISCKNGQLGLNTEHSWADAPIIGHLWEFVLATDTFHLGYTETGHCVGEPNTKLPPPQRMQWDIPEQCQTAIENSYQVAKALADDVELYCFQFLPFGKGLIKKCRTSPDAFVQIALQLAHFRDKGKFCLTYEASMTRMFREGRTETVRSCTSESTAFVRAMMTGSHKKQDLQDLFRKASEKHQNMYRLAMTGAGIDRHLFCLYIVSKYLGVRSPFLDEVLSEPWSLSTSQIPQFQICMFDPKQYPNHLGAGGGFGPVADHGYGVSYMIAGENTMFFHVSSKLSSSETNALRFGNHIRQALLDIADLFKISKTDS

[10] = Plasma concentration in BALB/c mouse at 10 mg/kg, po administered via gavage every 24 hrs for 7 days measured 4 hrs post last dose by LC-MS/MS analysis; type: ADME, organism-based; outline: as §1
[11] = Ratio of drug level in myocardium to plasma in BALB/c mouse at 10 mg/kg, po administered via gavage every 24 hrs for 7 days measured 4 hrs post last dose by LC-MS/MS analysis; type: ADME, organism-based; conditions: myocardium and plasma; outline: as §1
[12] = Plasma concentration in Sprague-Dawley rat at 10 mg/kg, po administered via gavage every 24 hrs measured at 8 hrs post last dose by LC-MS/MS analysis; type: ADME, organism-based; outline: as §2
[13] = Drug uptake in Sprague-Dawley rat myocardium at 10 mg/kg, po administered via gavage every 24 hrs measured at 8 hrs post last dose by LC-MS/MS analysis; type: ADME, organism-based; conditions: read-out: Drug uptake; outline: as §2
[14] = AUC (0 to 24 hrs) in BALB/c mouse plasma at 10 mg/kg, po administered via gavage every 24 hrs for 7 days measured post last dose by LC-MS/MS analysis; type: ADME, organism-based; set-up: dose 10 mg/kg, time < 24 hr, route oral; outline: as §1
[15] = Ratio of AUC (0 to 24 hrs) in myocardium to plasma in BALB/c mouse at 10 mg/kg, po administered via gavage every 24 hrs for 7 days measured post last dose by LC-MS/MS analysis; type: ADME, organism-based; conditions: myocardium and plasma, read-out: Ratio AUC; outline: as §1
[16] = target: CYP2D6 (Homo sapiens, UniProt P10635); assay: Drug metabolism assessed as human CYP2D6-mediated compound degradation by measuring half life at 5 uM up to 45 mins in presence of NADPH by LC-MS/MS analysis; type: ADME
Chain of CYP2D6 (P10635 whole entry): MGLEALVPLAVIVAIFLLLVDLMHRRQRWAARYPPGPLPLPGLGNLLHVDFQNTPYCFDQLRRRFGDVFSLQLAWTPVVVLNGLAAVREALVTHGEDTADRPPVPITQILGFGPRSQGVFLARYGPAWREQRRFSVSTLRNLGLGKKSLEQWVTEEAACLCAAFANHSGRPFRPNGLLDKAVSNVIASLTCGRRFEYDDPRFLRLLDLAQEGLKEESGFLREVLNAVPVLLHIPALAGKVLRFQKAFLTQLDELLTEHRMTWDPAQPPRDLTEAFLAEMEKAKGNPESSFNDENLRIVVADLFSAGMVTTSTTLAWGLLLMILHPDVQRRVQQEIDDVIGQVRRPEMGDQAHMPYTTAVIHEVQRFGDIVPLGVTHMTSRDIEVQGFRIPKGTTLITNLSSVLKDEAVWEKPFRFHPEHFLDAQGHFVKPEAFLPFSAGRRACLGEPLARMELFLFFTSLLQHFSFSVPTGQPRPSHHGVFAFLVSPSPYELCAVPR

[17] = Plasma concentration in Sprague-Dawley rat at 10 mg/kg, po administered via gavage every 24 hrs measured at 4 hrs post last dose by LC-MS/MS analysis; type: ADME, organism-based; outline: as §2
[18] = Drug uptake in BALB/c mouse myocardium at 10 mg/kg, po administered via gavage every 24 hrs for 7 days measured 8 hrs post last dose by LC-MS/MS analysis; type: ADME, organism-based; conditions: read-out: Drug uptake; outline: as §1
[19] = Ratio of drug level in myocardium to plasma in Sprague-Dawley rat at 10 mg/kg, po administered via gavage every 24 hrs measured at 1 hr post dose by LC-MS/MS analysis; type: ADME, organism-based; conditions: myocardium and plasma; outline: as §2
[20] = Ratio of drug level in myocardium to plasma in Sprague-Dawley rat at 10 mg/kg, po administered via gavage every 24 hrs measured at 8 hrs post dose by LC-MS/MS analysis; type: ADME, organism-based; conditions: myocardium and plasma; outline: as §2
[21] = AUC (0 to 24 hrs) in BALB/c mouse myocardium at 10 mg/kg, po administered via gavage every 24 hrs for 7 days measured post last dose by LC-MS/MS analysis; type: ADME, organism-based; set-up: time < 24 hr, dose 10 mg/kg, route oral; outline: as §1
[22] = Plasma concentration in BALB/c mouse at 10 mg/kg, po administered via gavage every 24 hrs for 7 days measured 8 hrs post last dose by LC-MS/MS analysis; type: ADME, organism-based; outline: as §1
[23] = Drug uptake in BALB/c mouse myocardium at 10 mg/kg, po administered via gavage every 24 hrs for 7 days measured 4 hrs post last dose by LC-MS/MS analysis; type: ADME, organism-based; conditions: read-out: Drug uptake; outline: as §1
[24] = tested on: Heart; assay: Cardioprotective activity in Langendorff perfused C57BL/6 mouse heart assessed as increase in cardiac relaxation at 10 uM perfused for 30 mins in presence of high fat relative to control; type: functional
Outline: (§3)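 Isolated C57BL/6 hearts (25-30 g) retrogradely perfused at constant 80 mmHg, 37 °C, 95% O2/5% CO2, with modified Krebs containing 1.2 mM sodium palmitate conjugated to 3% BSA. After 10 min stabilisation, 30 min perfusion with control buffer or compound at 2 or 10 µM. LVdP/dt max and min derived from LV pressure over 40 min; mean ± SEM, n = 12-19, 1-way ANOVA with Bonferroni.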

[25] = tested on: Heart; assay: Cardioprotective activity in Langendorff perfused C57BL/6 mouse heart assessed as increase in cardiac contractility at 10 uM perfused for 30 mins in presence of high fat relative to control; type: functional; outline: as §3
[26] = Plasma concentration in BALB/c mouse at 10 mg/kg, po administered via gavage every 24 hrs for 7 days measured at 1 hr post last dose by LC-MS/MS analysis; type: ADME, organism-based; outline: as §1
[27] = tested on: Heart; assay: Cardioprotective activity in Langendorff perfused C57BL/6 mouse heart perfused for 30 mins in presence of high fat; type: functional, tissue-based
[28] = tested on: Heart; assay: Cardioprotective activity against Langendorff perfused C57BL/6 mouse heart assessed as lusitropic effect at 10 uM measured for 40 mins reperfusion period in presence of high fat; type: functional, tissue-based; outline: as §3
[29] = Plasma concentration in Sprague-Dawley rat at 10 mg/kg, po administered via gavage every 24 hrs measured at 1 hr post dose by LC-MS/MS analysis; type: ADME, organism-based; outline: as §2

## C1CCC(CC(C2CCCC2)C2CCC2)NC1 (stereo not drawn)
[1]
  Stability: Stable
[2]
  half-life at 3 µM: 7 min
[3]
  half-life at 3 µM: 51 min

## c1ccc(C(CC2CCCCN2)C2CCCCC2)cc1 (stereo not drawn)
[1]
  Stability: Stable
[2]
  half-life at 3 µM: 4 min
[3]
  half-life at 3 µM: 56 min

## FC1(F)CCC(C(CC2CCCCN2)C2CCCCC2)CC1 (stereo not drawn)
[4]
  Kp at 1 h: 10.7
[5]
  concentration at 2 h: 375 ng/mL
[6]
  Kp at 8 h: 9.5
[7]
  concentration at 1 h: 3730 ng/mL
[8]
  concentration at 1 h: 5910 ng/mL
[9]
  IC50: 45 µM
[10]
  concentration at 4 h: 172 ng/mL
[11]
  Kp at 4 h: 10.9
[12]
  concentration at 8 h: 179 ng/mL
[13]
  concentration at 8 h: 1290 ng/mL
[14]
  AUC at 24 h: 3760 ng·h/mL
[15]
  Kp: 8.6
[16]
  half-life at 5 µM: 104 min
[17]
  concentration at 4 h: 297 ng/mL
[1]
  Stability: Stable
[2]
  half-life at 3 µM: 72 min
[3]
  half-life at 3 µM: > 500 min
[18]
  concentration at 8 h: 1830 ng/mL
[19]
  Kp at 1 h: 15.3
[20]
  Kp at 8 h: 7.2
[21]
  AUC at 24 h: 32400 ng·h/mL
[22]
  concentration at 8 h: 192 ng/mL
[23]
  concentration at 4 h: 1880 ng/mL
[24]
  fold change (FC): 2.7
[25]
  fold change (FC): 1.8
[26]
  concentration at 1 h: 346 ng/mL
[27]
  Activity: Dose-dependent effect
[28]
  Activity: Active
[29]
  concentration at 1 h: 386 ng/mL

## C1CCC(C(CC2CCCCN2)C2CCCC2)CC1 (stereo not drawn)
[9]
  IC50: 11 µM
[16]
  half-life at 5 µM: 16 min
[1]
  Stability: Stable
[2]
  half-life at 3 µM: 19 min
[3]
  half-life at 3 µM: > 150 min

## C1CCC(CC(C2CCCC2)C2CC2)NC1 (stereo not drawn)
[1]
  Stability: Stable
[2]
  half-life at 3 µM: 3 min
[3]
  half-life at 3 µM: 27 min
